Data taken from ChEMBL document CHEMBL4316592, “Synthesis of new derivatives of boehmeriasin A and their biological evaluation in liver cancer” (Eur J Med Chem, 2019).
The source made the active and inactive calls. No cut-off for these calls is given here.

Key:
Mahlavu [1] = experiment: Cell cycle arrest in human Mahlavu cells assessed as accumulation of cells at G2/M phase at 1 uM after 48 hrs by propidium iodide staining-based flow cytometric analysis (reference value: 22.3%); type: functional
Huh-7 [2] = experiment: Induction of apoptosis in human HuH7 cells assessed as late apoptotic cells at 1 uM after 48 hrs by Annexin V-FITC/propidium iodide staining-based flow cytometric analysis (reference value: 2.53%); type: functional
Mahlavu [3] = experiment: Down-regulation of CDK1 protein expression in human Mahlavu cells at 1 uM after 24 to 72 hrs by Western blot analysis; type: functional, cell-based
Mahlavu [4] = experiment: Induction of apoptosis in human Mahlavu cells assessed as apoptotic body formation at 1 uM by Hoechst staining-based assay; type: functional, cell-based
Mahlavu [5] = experiment: Cytotoxicity against human Mahlavu cells after 48 hrs by RTCA analysis; type: functional, cell-based
Outline: (§1)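 xCELLigence impedance real-time growth assay. Huh7 (2000) or Mahlavu (1000) cells plated, treated after 24 h at log phase with a 2-fold dilution series (4 steps) from a top concentration of 1. Cell index recorded every 10 min for 24 h, then every 30 min. Growth inhibition normalized to DMSO; IC50 taken at 24, 48, 72 h.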

[6] = biological target: T1, Mitogen-activated protein kinase kinase kinase 5 (Homo sapiens) (UniProt Q99683); experiment: Inhibition of ASK1 Ser-966 phosphorylation in human Mahlavu cells at 1 uM after 24 to 72 hrs by Western blot analysis; type: cell-based
T1 sequence (whole entry): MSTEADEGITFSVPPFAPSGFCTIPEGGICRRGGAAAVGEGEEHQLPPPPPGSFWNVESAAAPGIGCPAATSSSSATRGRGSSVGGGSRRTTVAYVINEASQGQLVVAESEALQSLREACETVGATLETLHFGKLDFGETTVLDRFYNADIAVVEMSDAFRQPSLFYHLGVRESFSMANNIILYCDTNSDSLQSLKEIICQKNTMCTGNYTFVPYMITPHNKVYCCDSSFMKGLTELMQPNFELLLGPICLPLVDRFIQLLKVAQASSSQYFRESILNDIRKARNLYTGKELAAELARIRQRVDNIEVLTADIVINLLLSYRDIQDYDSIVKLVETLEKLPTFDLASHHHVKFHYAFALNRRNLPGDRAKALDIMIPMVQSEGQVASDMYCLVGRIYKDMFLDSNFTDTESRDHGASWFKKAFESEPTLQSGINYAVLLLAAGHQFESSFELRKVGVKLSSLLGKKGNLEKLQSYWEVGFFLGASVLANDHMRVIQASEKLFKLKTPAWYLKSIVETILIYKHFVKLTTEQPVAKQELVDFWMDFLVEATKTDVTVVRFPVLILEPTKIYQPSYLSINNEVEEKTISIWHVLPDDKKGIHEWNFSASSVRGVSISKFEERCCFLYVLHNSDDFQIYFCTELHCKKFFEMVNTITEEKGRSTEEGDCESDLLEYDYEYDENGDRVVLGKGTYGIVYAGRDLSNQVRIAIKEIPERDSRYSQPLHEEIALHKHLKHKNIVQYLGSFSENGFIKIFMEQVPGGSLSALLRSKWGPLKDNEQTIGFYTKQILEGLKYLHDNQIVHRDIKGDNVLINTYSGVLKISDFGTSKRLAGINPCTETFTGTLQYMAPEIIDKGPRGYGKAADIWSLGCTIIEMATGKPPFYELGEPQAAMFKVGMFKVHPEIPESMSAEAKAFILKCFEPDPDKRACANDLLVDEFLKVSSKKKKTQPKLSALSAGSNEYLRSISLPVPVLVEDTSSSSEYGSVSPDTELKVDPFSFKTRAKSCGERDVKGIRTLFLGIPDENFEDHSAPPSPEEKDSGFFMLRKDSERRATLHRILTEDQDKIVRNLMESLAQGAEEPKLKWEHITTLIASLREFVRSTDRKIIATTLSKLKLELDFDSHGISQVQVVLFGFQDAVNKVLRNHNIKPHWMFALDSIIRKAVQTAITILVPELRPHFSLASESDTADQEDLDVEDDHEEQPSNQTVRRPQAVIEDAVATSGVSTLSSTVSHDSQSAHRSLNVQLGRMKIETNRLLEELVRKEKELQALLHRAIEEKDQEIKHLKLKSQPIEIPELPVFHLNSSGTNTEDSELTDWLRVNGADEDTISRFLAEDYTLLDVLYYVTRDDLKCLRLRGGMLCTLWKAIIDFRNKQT

Mahlavu [7] = experiment: Cytotoxicity against human Mahlavu cells after 72 hrs by RTCA analysis; type: functional, cell-based; outline: as §1
Huh-7 [8] = experiment: Induction of apoptosis in human HuH7 cells assessed as early apoptotic cells at 1 uM after 24 hrs by Annexin V-FITC/propidium iodide staining-based flow cytometric analysis (reference value: 0.17%); type: functional
Mahlavu [9] = experiment: Cell cycle arrest in human Mahlavu cells assessed as accumulation of cells at G2/M phase at 1 uM after 72 hrs by propidium iodide staining-based flow cytometric analysis (reference value: 20%); type: functional
Mahlavu [10] = experiment: Down-regulation of CDK2 protein expression in human Mahlavu cells at 1 uM after 24 to 72 hrs by Western blot analysis; type: functional, cell-based
Mahlavu [11] = experiment: Induction of apoptosis in human Mahlavu cells assessed as necrotic cells at 1 uM after 24 hrs by Annexin V-FITC/propidium iodide staining-based flow cytometric analysis (reference value: 0.13%); type: functional
Huh-7 [12] = experiment: Cytotoxicity against human HuH7 cells after 72 hrs by SRB assay; type: functional, cell-based; conditions: Homo sapiens, Huh-7, 72 h; read-out: IC50
Outline: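 SRB assay. Cells plated per well (HCT116 3000; Huh7, Hep3B, HepG2, MCF-7 2000; Mahlavu, FOCUS, SNU475 1000) and grown 24 h. Compounds came from 20 mM DMSO stocks and were tested in triplicate, 40 to 2,5 (or 2,5 to 0,03) per printed range, for 72 h. Cells fixed in 10% TCA, stained with 0.4% SRB, dye dissolved in 10 mM Tris, A515 read. IC50 derived after DMSO normalization.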

Mahlavu [13] = experiment: Cell cycle arrest in human Mahlavu cells assessed as accumulation of cells at G1 phase at 1 uM after 72 hrs by propidium iodide staining-based flow cytometric analysis (reference value: 44.6%); type: functional
MCF-12A = experiment: Cytotoxicity against human MCF12A cells after 72 hrs by SRB assay; type: cell-based; conditions: Homo sapiens, MCF-12A, 72 h; read-out: IC50
Mahlavu [14] = experiment: Cell cycle arrest in human Mahlavu cells assessed as accumulation of cells at S phase at 1 uM after 24 hrs by propidium iodide staining-based flow cytometric analysis (reference value: 23.2%); type: functional
Huh-7 [15] = experiment: Cell cycle arrest in human HuH7 cells assessed as accumulation of cells at G2/M phase at 1 uM after 72 hrs by propidium iodide staining-based flow cytometric analysis (reference value: 28.2%); type: functional
Mahlavu [16] = experiment: Induction of apoptosis in human Mahlavu cells assessed as chromatin condensation at 1 uM by Hoechst staining-based assay; type: functional, cell-based
Huh-7 [17] = experiment: Induction of apoptosis in human HuH7 cells assessed as necrotic cells at 1 uM after 48 hrs by Annexin V-FITC/propidium iodide staining-based flow cytometric analysis (reference value: 0.02%); type: functional
Huh-7 [18] = experiment: Induction of apoptosis in human HuH7 cells assessed as late apoptotic cells at 1 uM after 72 hrs by Annexin V-FITC/propidium iodide staining-based flow cytometric analysis (reference value: 2.34%); type: functional

| Structure (SMILES) | Activity (Mahlavu [1]) | Activity (Huh-7 [2]) | Activity (Mahlavu [3]) | Activity (Mahlavu [4]) | IC50 (Mahlavu [5]) | inhibition [6] | IC50 (Mahlavu [7]) | Activity (Huh-7 [8]) | Activity (Mahlavu [9]) | Activity (Mahlavu [10]) | Activity (Mahlavu [11]) | IC50 (Huh-7 [12]) | Activity (Mahlavu [13]) | IC50 (MCF-12A) | Activity (Mahlavu [14]) | Activity (Huh-7 [15]) | Activity (Mahlavu [16]) | Activity (Huh-7 [17]) | Activity (Huh-7 [18]) |
| --- | --- | --- | --- | --- | --- | --- | --- | --- | --- | --- | --- | --- | --- | --- | --- | --- | --- | --- | --- |
| COc1ccc2c3c(c4cc(OC)c(OC)cc4c2c1)CN1CCCC[C@@H]1C3 | 16.6% | 5.96% | Active | Active | 400 nM | Active | 600 nM | 0.07% | 49.9% | Active | 0.57% | 8 nM | 14.1% | 70 nM | 17.5% | 9.5% | Active | 0.07% | 16.15% |
| COc1ccc2c3c(c4cc(OC)c(OC)cc4c2c1)CN1CCCCC1C3O (racemic) | 32.9% | 5.52% | Active | Active | 4 nM | Active | 10 nM | 0% | 31.4% | Active | 0.13% | 2 nM | 9.5% | < 2000 nM | 14.3% | 11.5% | Active | 0.16% | 17.97% |
